Measurements published in ChEMBL document CHEMBL5136969, “A niclosamide-tobramycin hybrid adjuvant potentiates cefiderocol against P. aeruginosa” (2021).
Activity calls are given as the source filed them.

Key:
Acinetobacter baumannii [1] = assay: Potentiation of ciprofloxacin-induced antibiotic activity against Acinetobacter baumannii ATCC 17978 assessed as MIC fold reduction at 8 ug/ml after 18 hrs by microbroth dilution method; format: functional; conditions: dose 8 µg/ml
In short: (§1)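 Adjuvant held at a fixed 8 μg/mL while the antibiotic was 2-fold serially diluted in Mueller-Hinton broth (MHB), per CLSI microbroth dilution. Overnight cultures were adjusted in saline to 0.5 McFarland, then diluted 1:50 in MHB to about 5 × 10^5 CFU/mL final, and incubated 18 h at 37 °C. MIC was the lowest concentration with no visible turbidity, confirmed at 590 nm. Fold potentiation = MIC alone / MIC with adjuvant.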

Pseudomonas aeruginosa [2] = assay: Potentiation of tobramycin-induced antibiotic activity against Pseudomonas aeruginosa PAO1 assessed as MIC fold reduction at 8 ug/ml after 18 hrs by microbroth dilution method; format: functional; conditions: dose 8 µg/ml
Escherichia coli [3] = assay: Potentiation of tobramycin-induced antibiotic activity against Escherichia coli ATCC 25922 assessed as MIC fold reduction at 8 ug/ml after 18 hrs by microbroth dilution method; format: functional; conditions: dose 8 µg/ml
Pseudomonas aeruginosa [4] = assay: Potentiation of cefotaxime-induced antibiotic activity against Pseudomonas aeruginosa PAO1 assessed as MIC fold reduction at 8 ug/ml after 18 hrs by microbroth dilution method; format: functional; conditions: dose 8 µg/ml; in short: as §1
Pseudomonas aeruginosa [5] = assay: Potentiation of aztreonam-induced antibiotic activity against Pseudomonas aeruginosa PAO1 assessed as MIC fold reduction at 8 ug/ml after 18 hrs by microbroth dilution method; format: functional; conditions: dose 8 µg/ml
In short: (§2)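 Initial screen in MHB using a fixed 8 μg mL−1 of adjuvant combined with each antibiotic under 2-fold dilution. Broth microdilution used about 5 × 10^5 CFU/mL at 37 °C for 18 h, with visible turbidity read and confirmed at 590 nm. Fold-potentiation = antibiotic MIC alone ÷ antibiotic MIC with adjuvant.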

Escherichia coli [6] = assay: Potentiation of rifampicin-induced antibiotic activity against Escherichia coli ATCC 25922 assessed as MIC fold reduction at 8 ug/ml after 18 hrs by microbroth dilution method; format: functional; conditions: dose 8 µg/ml
Acinetobacter baumannii [7] = assay: Potentiation of erythromycin-induced antibiotic activity against Acinetobacter baumannii ATCC 17978 assessed as MIC fold reduction at 8 ug/ml after 18 hrs by microbroth dilution method; format: functional; conditions: dose 8 µg/ml; in short: as §1
Acinetobacter baumannii [8] = assay: Potentiation of fosfomycin-induced antibiotic activity against Acinetobacter baumannii ATCC 17978 assessed as MIC fold reduction at 8 ug/ml after 18 hrs by microbroth dilution method; format: functional; conditions: dose 8 µg/ml; in short: as §1
Acinetobacter baumannii [9] = assay: Potentiation of cindamycin-induced antibiotic activity against Acinetobacter baumannii ATCC 17978 assessed as MIC fold reduction at 8 ug/ml after 18 hrs by microbroth dilution method; format: functional; conditions: dose 8 µg/ml; in short: as §1
Escherichia coli [10] = assay: Potentiation of cindamycin-induced antibiotic activity against Escherichia coli ATCC 25922 assessed as MIC fold reduction at 8 ug/ml after 18 hrs by microbroth dilution method; format: functional; conditions: dose 8 µg/ml; in short: as §1
Escherichia coli [11] = assay: Antibacterial activity against Escherichia coli ATCC 25922 assessed as reduction in bacterial growth after 18 hrs by microbroth dilution method; format: functional
In short: (§3)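 CLSI microbroth dilution in MHB. Overnight cultures were adjusted to 0.5 McFarland in saline, diluted 1:50, and inoculated at about 5 × 10^5 CFU/mL. Agents were 2-fold serially diluted and incubated 18 h at 37 °C. MIC is the lowest concentration without visible turbidity, confirmed by absorbance at 590 nm. Medium with and without cells served as controls.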

Enterococcus faecium = assay: Antibacterial activity against Enterococcus faecium ATCC 27270 assessed as reduction in bacterial growth after 18 hrs by microbroth dilution method; format: functional; in short: as §3
Pseudomonas aeruginosa [12] = assay: Potentiation of cefotaxime-induced antibiotic activity against MDR clinical isolate Pseudomonas aeruginosa PA260 assessed as MIC fold reduction at 8 ug/ml after 18 hrs by microbroth dilution method; format: functional, organism-based; conditions: dose 8.0 µg/ml; in short: as §2
Pseudomonas aeruginosa [13] = assay: Potentiation of ceftazidime-induced antibiotic activity against […] Pseudomonas aeruginosa PAO1 assessed as MIC fold reduction at 8 ug/ml after 18 hrs by microbroth dilution method; format: functional, organism-based; conditions: dose 8.0 µg/ml; in short: as §1
Pseudomonas aeruginosa [14] = assay: Potentiation of cefiderocol-induced antibiotic activity against […] Pseudomonas aeruginosa PAO1 assessed as MIC fold reduction at 8 ug/ml after 18 hrs by microbroth dilution method; format: functional, organism-based; conditions: dose 8.0 µg/ml; in short: as §2
Pseudomonas aeruginosa [15] = assay: Antibacterial activity against MDR clinical isolate Pseudomonas aeruginosa PA259 assessed as reduction in bacterial growth after 18 hrs in presence of cefiderocol by microbroth dilution method; format: functional
In short: (§4)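 Checkerboard in MHB. Cefiderocol was 2-fold serially diluted along one axis and the adjuvant along the other. Inoculum was prepared from 0.5 McFarland saline suspensions diluted 1:50 in MHB, giving about 5 × 10^5 CFU/mL final. Plates ran 18 h at 37 °C, with turbidity confirmed at 590 nm. FIC = combination MIC ÷ MIC alone for each agent, and FIC index = sum of both. Interpretation: ≤0.5 synergy, >0.5–4 additive, >4 antagonism.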

Pseudomonas aeruginosa [16] = assay: Antibacterial activity against MDR clinical isolate Pseudomonas aeruginosa PA262 assessed as reduction in bacterial growth after 18 hrs in presence of cefiderocol by microbroth dilution method; format: functional
In short: (§5)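 Checkerboard in MHB (iron-replete, not iron-depleted CAMHB). Cefiderocol was 2-fold serially diluted along one axis and the adjuvant along the other. Inoculum was 0.5 McFarland diluted 1:50, about 5 × 10^5 CFU/mL final. Incubation was 18 h at 37 °C, with turbidity read visually and confirmed at 590 nm. FIC was the MIC in combination over the MIC alone for each agent, and the FIC index was their sum. Cut-offs were ≤0.5 synergy, >0.5–4 additive, >4 antagonism.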

Pseudomonas aeruginosa [17] = assay: Antibacterial activity against colistin-resistant clinical isolate Pseudomonas aeruginosa PA114228 assessed as reduction in bacterial growth after 18 hrs in presence of cefiderocol by microbroth dilution method; format: functional; in short: as §5
Pseudomonas aeruginosa [18] = assay: Antibacterial activity against MDR clinical isolate Pseudomonas aeruginosa PA101885 assessed as potentiation of cefiderocol antibacterial activity by measuring FIC index after 18 hrs by microbroth dilution method; format: functional; in short: as §4
Pseudomonas aeruginosa [19] = assay: Antibacterial activity against MDR clinical isolate Pseudomonas aeruginosa PA86052 assessed as potentiation of cefiderocol antibacterial activity by measuring FIC index after 18 hrs by microbroth dilution method; format: functional; in short: as §5
Acinetobacter baumannii [20] = assay: Antibacterial activity against Acinetobacter baumannii AB031 assessed as reduction in bacterial growth after 18 hrs in presence of cefiderocol by microbroth dilution method; format: functional
In short: (§6)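 Checkerboard in Mueller-Hinton broth: cefiderocol 2-fold diluted on one axis, adjuvant 2-fold on the other. Overnight cultures were adjusted to 0.5 McFarland in saline, diluted 1:50 in MHB, and inoculated at about 5 × 10^5 CFU/mL. Incubation was 18 h at 37 °C. Turbidity was read visually and confirmed at 590 nm. FIC index = FIC of antibiotic + FIC of adjuvant; ≤0.5 synergy, >4 antagonism.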

Escherichia coli [21] = assay: Antibacterial activity against Escherichia coli 94474 assessed as reduction in bacterial growth after 18 hrs by microbroth dilution method; format: functional; in short: as §3
Klebsiella pneumoniae [22] = assay: Antibacterial activity against Klebsiella pneumoniae KP113250 assessed as reduction in bacterial growth after 18 hrs in presence of cefiderocol by microbroth dilution method; format: functional; in short: as §6
Klebsiella pneumoniae [23] = assay: Antibacterial activity against Klebsiella pneumoniae KP113254 assessed as reduction in bacterial growth after 18 hrs in presence of cefiderocol by microbroth dilution method; format: functional; in short: as §4
Pseudomonas aeruginosa [24] = assay: Potentiation of moxifloxacin-induced antibiotic activity against Pseudomonas aeruginosa PAO1 assessed as reduction in microbial growth at 8 ug/ml after 18 hrs by microbroth dilution method relative to control; conditions: PAO1, 18 h, read-out: GI

## NC[C@H]1O[C@H](O[C@H]2[C@H](OCCCCc3cn(-c4ccc(NC(=O)c5cc(Cl)ccc5O)cc4)nn3)[C@@H](O[C@H]3O[C@H](CO)[C@@H](O)[C@H](N)[C@H]3O)[C@H](N)C[C@@H]2N)[C@H](N)C[C@@H]1O
Acinetobacter baumannii [1]
  fold change (FC): 4
Pseudomonas aeruginosa [2]
  fold change (FC): 4
Escherichia coli [3]
  fold change (FC): 4
Pseudomonas aeruginosa [4]
  fold change (FC): 4
Pseudomonas aeruginosa [5]
  fold change (FC): 4
Escherichia coli [6]
  fold change (FC): 4
Acinetobacter baumannii [7]
  fold change (FC): 4
Acinetobacter baumannii [8]
  fold change (FC): 4
Acinetobacter baumannii [9]
  fold change (FC): 4
Escherichia coli [10]
  fold change (FC): 4
Escherichia coli [11]
  MIC: > 128 µg/mL
Enterococcus faecium
  MIC: > 128 µg/mL
Pseudomonas aeruginosa [12]
  Activity: Active
Pseudomonas aeruginosa [13]
  Activity: Active
Pseudomonas aeruginosa [14]
  Activity: Active
Pseudomonas aeruginosa [15]
  MIC: 4 µg/mL
Pseudomonas aeruginosa [16]
  MIC: 1 µg/mL
Pseudomonas aeruginosa [17]
  MIC: 16 µg/mL
Pseudomonas aeruginosa [18]
  FIC: 0.017
Pseudomonas aeruginosa [19]
  FIC: 1
Acinetobacter baumannii [20]
  MIC: 0.25 µg/mL
Escherichia coli [21]
  MIC: > 128 µg/mL
Klebsiella pneumoniae [22]
  MIC: 4 µg/mL
Klebsiella pneumoniae [23]
  MIC: 1 µg/mL
Pseudomonas aeruginosa [24]
  inhibition of growth at 8 µg/mL: 100%
